SKKanGAS inh: inhibitors of SKKanGAS S. pyogenes growth in kanamycin (SK-promoter or general growth effect); BacTiter-Glo, 6 h; inhibition, % at 7.5 µM; hit rate 1.3% among 300,000;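 active = mean replicate score, as percent of positive control median, at least 50; inconclusive = mean below 50 but one replicate at or above 50; inactive = mean and every replicate below 50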;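 note: strain carries kanamycin resistance gene driven by streptokinase promoter and grows in 40 µg/ml kanamycin; loss of luminescence reflects streptokinase promoter inhibition or plain growth inhibition; 0% = median of DMSO wells and 100% = positive control at its reference dose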
Mdm2 MdmX PPI: disrupts the human Mdm2-MdmX interaction. O15151+Q00987. SaOS-2 split-luciferase Mdm2/MdmX complementation, luminescence. hit rate 3% among 330,000. inhibition, % at 8 µM;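 active = inhibition of at least 50% at 8 µM in the primary screen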
Target sequence (O15151 whole entry, looked up): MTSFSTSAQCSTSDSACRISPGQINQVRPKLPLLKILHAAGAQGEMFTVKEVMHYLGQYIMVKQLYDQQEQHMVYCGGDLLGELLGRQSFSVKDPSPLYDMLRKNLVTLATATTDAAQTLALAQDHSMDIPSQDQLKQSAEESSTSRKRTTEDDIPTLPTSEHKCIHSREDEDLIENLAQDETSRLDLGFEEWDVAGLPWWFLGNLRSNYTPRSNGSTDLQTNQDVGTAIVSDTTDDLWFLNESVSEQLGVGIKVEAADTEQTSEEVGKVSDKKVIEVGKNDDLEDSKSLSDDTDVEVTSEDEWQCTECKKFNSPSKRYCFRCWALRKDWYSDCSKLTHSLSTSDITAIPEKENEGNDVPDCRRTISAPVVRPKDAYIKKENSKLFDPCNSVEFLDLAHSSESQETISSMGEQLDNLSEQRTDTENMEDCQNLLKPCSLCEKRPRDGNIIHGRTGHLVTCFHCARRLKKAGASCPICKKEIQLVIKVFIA
Target sequence (Q00987 whole entry, looked up): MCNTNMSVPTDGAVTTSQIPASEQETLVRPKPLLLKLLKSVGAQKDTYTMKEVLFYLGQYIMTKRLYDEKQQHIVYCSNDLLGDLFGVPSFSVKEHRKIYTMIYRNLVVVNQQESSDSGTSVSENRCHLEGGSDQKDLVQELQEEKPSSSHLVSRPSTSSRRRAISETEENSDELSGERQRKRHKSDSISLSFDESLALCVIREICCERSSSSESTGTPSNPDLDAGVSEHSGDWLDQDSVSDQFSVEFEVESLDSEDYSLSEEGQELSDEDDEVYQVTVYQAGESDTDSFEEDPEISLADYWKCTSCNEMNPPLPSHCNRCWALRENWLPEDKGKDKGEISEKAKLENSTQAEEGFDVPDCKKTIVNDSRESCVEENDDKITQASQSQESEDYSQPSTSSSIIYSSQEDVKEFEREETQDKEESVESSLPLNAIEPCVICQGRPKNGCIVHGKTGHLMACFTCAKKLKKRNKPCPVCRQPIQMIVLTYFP
Beta apoptosis: blocks beta cell apoptosis; protection from apoptosis, % (test concentration not listed); AID 435005; hit rate 0.8% among 300,000; INS-1E cytokine-induced death, ATP luminescence, 48 h; percent of positive-control rescue, neutral wells zero;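 active = Every replicate reaches about 75%, or at least half do and their mean reaches it too, limit read from the data; inconclusive = At least half of replicates reach the limit but their mean does not; inactive = Under half of replicates reach the limit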;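 note: 0% = cytokine-treated negative control wells and 100% = positive control rescue; higher means more ATP so stronger rescue from cytokine killing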
T cruzi inh: blocks replication of Trypanosoma cruzi; AID 1885; hit rate 1.4% among 300,000; inhibition, % (no concentration beside the values); T. cruzi beta-gal in NIH3T3, luminescence, 90 h;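 active = mean inhibition across valid replicates above about 55%, limit read from the data; inconclusive = mean below that limit but half or more replicates reach it; inactive = mean below it, under half of replicates reach it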;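 note: signal also drops with host cell toxicity which is not excluded here; 0% = plate median of DMSO wells and 100% = zero luminescence signal; higher percent means less beta-gal luminescence so fewer parasites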
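Assay system: NIH/3T3 host cells with β-galactosidase reporter T. cruzi; input: 5,000 host fibroblasts per well; compound: single 50 nL compound addition per well in DMSO; timing: ≥90 h infection period, 3 h prior cell attachment; measured by: GalScreen β-gal luminescence, detergent lysis, 60 min; evaluation: percent inhibition of parasite-derived β-gal signal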
CSC inhib: blocks cancer stem cells | cancer stem cell-like cells viability, luminescence | inhibition, % at 7.5 µM | hit rate 1.1% among 300,000 | AID 2717; in the data active = inhibition above about 75%; inconclusive = no clear call, values can overlap the other calls; tested in HMLE shEcad cells
Calb FLC: affects C. albicans growth with fluconazole; C. albicans CaCi-2 (fluconazole-resistant clinical isolate) + fluconazole, Alamar Blue growth, 48 h; growth inhibition, % (no concentration beside the values); hit rate 0.57% among 300,000;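 active = growth inhibition above about 58% in most replicates, limit read from the data, passing the limit was not always enough; inconclusive = exactly half the replicates above a set limit; inactive = most replicates below a set limit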;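 note: all wells also contain fluconazole at 8 µg/ml as a sub-toxic cotreatment; 0% = median of DMSO wells and 100% = median of geldanamycin control wells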
Mdm2-MdmX conf: human Mdm2/MdmX binding inhibition, confirmed; AID 489028; shares compounds with Mdm2 MdmX PPI; hit rate 55% among 10,000; luminescent assay; inhibition, % at 8 µM; in the data active = inhibition above about 40%
FLuc counter: full-length luciferase inhibition in Mdm2/MdmX counter-screen. AID 504607. hit rate 77% among 6,200. inhibition, % at 8 µM. SaOS-2 full-length luciferase counterscreen, luminescence. shares compounds with Mdm2 MdmX PPI;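 active = mean inhibition at 8 µM reaching about 37%, which flags the compound as non-specific, limit read from the data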;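 note: p53-null SaOS-2 cells with luciferase driven by a doxycycline-inducible promoter; compound on cells about two nights before reading with doxycycline added after day one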
* = called active by the depositor. Hits are enriched below; roughly 5.7% of the tested compounds scored in any of these assays.

What do the screens show for `COc1ccc(OCC(=O)N2CCCC(N3CCN(c4ccccc4C)CC3)C2)cc1` (configuration not stated)?
SKKanGAS inh: 2; Mdm2 MdmX PPI: 7; Beta apoptosis: -4; T cruzi inh: 16; CSC inhib: -12; Calb FLC: -8

Results for Cc1cccc(-n2c(O)c(/C=C3/C(c4ccccc4)=Nc4ccccc43)c(=O)[nH]c2=O)c1 ?
SKKanGAS inh: -8; Mdm2 MdmX PPI: 54*; Beta apoptosis: 19; T cruzi inh: -13; CSC inhib: 65; Calb FLC: 28; Mdm2-MdmX conf: 57*; FLuc counter: 36

What do the screens show for `Cc1ccccc1C(O)(Cc1ccccc1)C1CN2CCC1CC2` (configuration not stated)?
SKKanGAS inh: -1; Mdm2 MdmX PPI: 54*; Beta apoptosis: -16; T cruzi inh: -9; CSC inhib: 29; Calb FLC: -2; Mdm2-MdmX conf: 61*; FLuc counter: 69*

How did COc1cc2c3cc1Oc1c(OC)c(OC)cc4c1[C@H](Cc1ccc(cc1)Oc1cc(ccc1O)C[C@H]3N(C)CC2)N(C)CC4 do in these assays?
Mdm2 MdmX PPI: 97*; Beta apoptosis: 17; CSC inhib: -4; Mdm2-MdmX conf: 57*; FLuc counter: 30

Results for COc1ccc2c3c1OC1C(=O)CC[C@@]4(O)[C@@H](C2)N(C)CC[C@]314 (some centres not stated) ?
Mdm2 MdmX PPI: 67*; Mdm2-MdmX conf: 53*; FLuc counter: 21

Results for Fc1ccccc1CNC1CN2CCC1CC2 (configuration not stated) ?
SKKanGAS inh: 2; Mdm2 MdmX PPI: -12; Beta apoptosis: -11; T cruzi inh: -8; CSC inhib: -3; Calb FLC: -1

What do the screens show for `O=C(NCc1ccccc1)c1cccn(Cc2ccccc2)c1=O`?
SKKanGAS inh: -2; Mdm2 MdmX PPI: 0; Beta apoptosis: -7; T cruzi inh: -1; CSC inhib: 13; Calb FLC: -3

How did COC(=O)C1=C(c2ccccc2OCc2ccccc2)C[C@@H]2CC[C@H]1N2C(=O)NC1CCN(Cc2ccccc2)CC1 do in these assays?
Mdm2 MdmX PPI: 51*; Beta apoptosis: 7; CSC inhib: 12; Mdm2-MdmX conf: 18

Results for CCCCn1c(N)c(C(=O)NCCN2CCOCC2)c2nc3ccccc3nc21 ?
SKKanGAS inh: 11; Mdm2 MdmX PPI: 4; Beta apoptosis: -2; T cruzi inh: 17; CSC inhib: 14; Calb FLC: -2

Results for Cc1cccc(NC(=O)CN2CCN(C(=O)COc3cccc(Br)c3)CC2)c1C ?
Mdm2 MdmX PPI: 7; Beta apoptosis: -3; CSC inhib: -15

What do the screens show for `COC(=O)C1=C(c2cc3ccccc3s2)C[C@@H]2CC[C@H]1N2C(=O)NCc1ccc(C(F)(F)F)cc1`?
SKKanGAS inh: 32; Mdm2 MdmX PPI: 57*; Beta apoptosis: -1; T cruzi inh: 57*; CSC inhib: 60; Calb FLC: 13; Mdm2-MdmX conf: 18

Results for CC/C(=N\NC(=O)c1ccccc1O)c1c(O)n(C2CCCCC2)c(=O)[nH]c1=O ?
SKKanGAS inh: 21; Mdm2 MdmX PPI: 3; Beta apoptosis: -7; T cruzi inh: -4; CSC inhib: 14; Calb FLC: 6

How did C=C(C)[C@@]12OC3(c4ccccc4)O[C@@H]1C1[C@@H]4O[C@]4(CO)[C@@H](O)[C@]4(O)C(=O)C(C)=C[C@H]4[C@@]1(O3)[C@H](C)[C@H]2OC(=O)/C=C/C=C/c1ccccc1 (some centres not stated) do in these assays?
SKKanGAS inh: 30; Mdm2 MdmX PPI: 77*; Beta apoptosis: 3; T cruzi inh: 57*; CSC inhib: 6; Calb FLC: -2; Mdm2-MdmX conf: 12

Results for COC(=O)C1=C(c2ccccc2)C[C@@H]2CC[C@H]1N2C(=O)NCc1ccc(F)cc1 ?
SKKanGAS inh: -1; Mdm2 MdmX PPI: -8; Beta apoptosis: -9; T cruzi inh: -1; CSC inhib: -4; Calb FLC: 20

How did COc1cc2c3cc1Oc1cc(ccc1O)C[C@@H]1c4c(cc(OC)c(O)c4Oc4cccc(c4)C[C@@H]3N(C)CC2)CC[N+]1(C)C do in these assays?
Mdm2 MdmX PPI: -24; Beta apoptosis: -1; CSC inhib: -4

Results for Nc1c(C(=O)NCCN2CCOCC2)c2nc3ccccc3nc2n1Cc1ccccc1 ?
SKKanGAS inh: 5; Mdm2 MdmX PPI: 25; Beta apoptosis: -4; T cruzi inh: 15; CSC inhib: -3; Calb FLC: 0

What do the screens show for `Nc1c(C(=O)NCCc2ccccc2)c2nc3ccccc3nc2n1CCN1CCOCC1`?
SKKanGAS inh: 14; Mdm2 MdmX PPI: 54*; T cruzi inh: 33; Calb FLC: 2; Mdm2-MdmX conf: 28

How did Oc1ccc2c3c1OC1c4[nH]c5ccccc5c4C[C@@]4(O)C(C2)N(CC2CC2)CC[C@]314 (some centres not stated) do in these assays?
Mdm2 MdmX PPI: 40

Results for COC(=O)C1=C(c2ccccc2OCc2ccccc2)C[C@@H]2CC[C@H]1N2C(=O)NCc1ccccc1 ?
Mdm2 MdmX PPI: -21; Beta apoptosis: -6; CSC inhib: 24

Results for COc1ccc(O)c2c(=O)c3c(OC)cc4c(c3oc12)C1C=COC1O4 (configuration not stated) ?
SKKanGAS inh: 28; Mdm2 MdmX PPI: 74*; Beta apoptosis: 24; T cruzi inh: 19; CSC inhib: 36; Calb FLC: -2; Mdm2-MdmX conf: 63*; FLuc counter: 42*

How did CCOc1ccc(-c2c(C)n(-c3ccc(OCC)cc3)c3[n+]2CCCCC3)cc1 do in these assays?
SKKanGAS inh: 3; Mdm2 MdmX PPI: 88*; T cruzi inh: 46; CSC inhib: 34; Calb FLC: 87*; Mdm2-MdmX conf: 87*; FLuc counter: 49*

How did Ic1ccccc1CN[C@@H]1C2CCN(CC2)[C@@H]1C(c1ccccc1)c1ccccc1 do in these assays?
Mdm2 MdmX PPI: 94*; Mdm2-MdmX conf: 42*; FLuc counter: 66*

What do the screens show for `COC(=O)C1=C(c2ccc(F)cc2OCc2ccccc2)C[C@@H]2CC[C@H]1N2C(=O)NCCCOC(C)C`?
Mdm2 MdmX PPI: 16; Beta apoptosis: 0; CSC inhib: 5

How did CCN1CCN(c2ncnc3ccc(Br)cc23)CC1 do in these assays?
SKKanGAS inh: 1; Mdm2 MdmX PPI: 62*; Beta apoptosis: -8; T cruzi inh: -2; Calb FLC: -1; Mdm2-MdmX conf: 62*; FLuc counter: 42*
